Experimental data as given in ChEMBL document CHEMBL4049456, “Identification of 4-(Aminomethyl)-6-(trifluoromethyl)-2-(phenoxy)pyridine Derivatives as Potent, Selective, and Orally Efficacious Inhibitors of the Copper-Dependent Amine Oxidase, Lysyl Oxidase-Like 2 (LOXL2)” (J Med Chem, 2017).

Tests used:
Mus musculus [1] = experiment: Antifibrotic activity in C57BL/6 mouse assessed as reduction of lung fibrosis administered as po qd for 15 days starting 1 day prior to bleomycin instillation measured on day 14 post bleomycin instillation by Masson's trichrome staining-based assay; assay type: functional
Procedure, shortened: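 Lung fibrosis induced in male C57BL/6 mice aged 6 to 7 weeks by a single oropharyngeal dose of bleomycin (1.5 U/kg). Compound given orally once daily at 3, 10, 30 or 60 mg/kg for 15 days, starting 1 day before bleomycin. Lungs taken at day 14 post-bleomycin, stained with H&E and Masson's trichrome, and an Ashcroft score assigned.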

[2] = Cmax in C57BL/6 mouse lung at 30 mg/kg, po by LC-MS/MS analysis; assay type: ADME, organism-based; design: dose 30 mg/kg, route oral
Procedure, shortened: (§1)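 Normal C57BL/6 mice, n = 3 per time point, received a single oral 30 mg/kg dose formulated in 0.5% methylcellulose.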

Lysyl oxidase homolog 3 = target: T1, Lysyl oxidase homolog 3 (Homo sapiens, UniProt P58215); experiment: Inhibition of recombinant human LOXL3 assessed as reduction of H2O2 production from oxidative deamination of DAP preincubated for 2 hrs followed by substrate addition measured every 2 mins for 1 hr by amplex red reagent-based fluorescence assay
T1 sequence (P58215 whole entry): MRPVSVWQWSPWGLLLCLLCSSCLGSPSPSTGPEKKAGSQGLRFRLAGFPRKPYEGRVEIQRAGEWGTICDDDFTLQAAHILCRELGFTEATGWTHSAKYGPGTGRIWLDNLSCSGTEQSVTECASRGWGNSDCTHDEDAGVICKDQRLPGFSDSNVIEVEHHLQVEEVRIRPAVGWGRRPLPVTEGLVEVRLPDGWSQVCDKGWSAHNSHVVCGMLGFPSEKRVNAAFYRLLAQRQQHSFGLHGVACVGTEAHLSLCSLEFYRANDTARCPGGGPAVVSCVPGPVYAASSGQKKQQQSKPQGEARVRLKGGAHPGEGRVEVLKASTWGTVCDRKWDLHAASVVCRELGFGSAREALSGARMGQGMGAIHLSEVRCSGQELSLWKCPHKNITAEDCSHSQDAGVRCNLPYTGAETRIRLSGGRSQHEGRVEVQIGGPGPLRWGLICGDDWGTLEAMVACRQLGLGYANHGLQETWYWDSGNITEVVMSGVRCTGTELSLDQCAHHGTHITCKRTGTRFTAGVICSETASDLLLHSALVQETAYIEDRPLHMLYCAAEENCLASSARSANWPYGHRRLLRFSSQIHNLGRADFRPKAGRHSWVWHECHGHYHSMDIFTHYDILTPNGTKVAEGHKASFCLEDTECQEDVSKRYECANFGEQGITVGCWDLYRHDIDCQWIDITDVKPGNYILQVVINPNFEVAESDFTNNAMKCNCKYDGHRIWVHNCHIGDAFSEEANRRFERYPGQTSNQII
Procedure, shortened: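 Purified recombinant human LOXL3 was preincubated with compound for 2 h, then H2O2 produced from DAP deamination was measured.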

Lysyl oxidase homolog 2 = target: T2, Lysyl oxidase homolog 2 (Mus musculus, UniProt P58022); experiment: (§2) Inhibition of recombinant mouse LOXL2 expressed in mouse whole blood assessed as reduction of H2O2 production from oxidative deamination of DAP preincubated for 2 hrs followed by substrate addition measured every 2 mins for 1 hr by amplex red reagent-based fluorescence assay
T2 sequence (P58022 whole entry): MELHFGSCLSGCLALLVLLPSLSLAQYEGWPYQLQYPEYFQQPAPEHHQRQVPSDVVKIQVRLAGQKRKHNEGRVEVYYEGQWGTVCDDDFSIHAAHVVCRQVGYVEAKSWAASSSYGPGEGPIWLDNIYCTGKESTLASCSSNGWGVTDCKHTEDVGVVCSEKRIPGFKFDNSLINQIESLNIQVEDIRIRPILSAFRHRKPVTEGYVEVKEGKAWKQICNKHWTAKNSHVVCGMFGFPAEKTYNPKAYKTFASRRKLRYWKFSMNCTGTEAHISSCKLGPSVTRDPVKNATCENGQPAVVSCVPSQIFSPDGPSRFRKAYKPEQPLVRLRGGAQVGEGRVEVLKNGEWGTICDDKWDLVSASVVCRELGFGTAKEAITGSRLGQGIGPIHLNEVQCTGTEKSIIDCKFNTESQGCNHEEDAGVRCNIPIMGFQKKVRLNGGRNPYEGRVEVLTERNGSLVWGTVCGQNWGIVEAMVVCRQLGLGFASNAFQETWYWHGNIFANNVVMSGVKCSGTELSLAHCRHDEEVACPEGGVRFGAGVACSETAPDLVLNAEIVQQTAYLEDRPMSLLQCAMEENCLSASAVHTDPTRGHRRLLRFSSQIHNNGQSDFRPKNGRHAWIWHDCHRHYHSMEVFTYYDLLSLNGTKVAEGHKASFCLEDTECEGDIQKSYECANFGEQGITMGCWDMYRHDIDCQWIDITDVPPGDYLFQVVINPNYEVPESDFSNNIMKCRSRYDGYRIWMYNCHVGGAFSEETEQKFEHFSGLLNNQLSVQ

[3] = target: T3, Lysyl oxidase homolog 2 (Mus musculus) (UniProt P58022); experiment: as §2
T3 sequence (whole entry): T2 sequence (P58022 whole entry)

[4] = Cmax in C57BL/6 mouse plasma at 30 mg/kg, po by LC-MS/MS analysis; assay type: ADME, organism-based; design: dose 30 mg/kg, route oral; procedure, shortened: as §1
Mus musculus [5] = experiment: Toxicity in C57BL/6 mouse assessed as body weight loss at 3 to 60 mg/kg, po qd administered 15 days starting 1 day prior to bleomycin instillation; assay type: organism-based; conditions: in vivo
[6] = Protein binding in human plasma; assay type: ADME, cell-free; conditions: read-out: PPB (converted)
MAO-A = target: T4, MAO-A (Homo sapiens, UniProt P21397); experiment: Inhibition of recombinant human MAO-A assessed as reduction of H2O2 production from oxidative deamination of tyramine at 10 uM preincubated for 2 hrs followed by substrate addition; conditions: probe tyramine
T4 sequence (P21397 whole entry): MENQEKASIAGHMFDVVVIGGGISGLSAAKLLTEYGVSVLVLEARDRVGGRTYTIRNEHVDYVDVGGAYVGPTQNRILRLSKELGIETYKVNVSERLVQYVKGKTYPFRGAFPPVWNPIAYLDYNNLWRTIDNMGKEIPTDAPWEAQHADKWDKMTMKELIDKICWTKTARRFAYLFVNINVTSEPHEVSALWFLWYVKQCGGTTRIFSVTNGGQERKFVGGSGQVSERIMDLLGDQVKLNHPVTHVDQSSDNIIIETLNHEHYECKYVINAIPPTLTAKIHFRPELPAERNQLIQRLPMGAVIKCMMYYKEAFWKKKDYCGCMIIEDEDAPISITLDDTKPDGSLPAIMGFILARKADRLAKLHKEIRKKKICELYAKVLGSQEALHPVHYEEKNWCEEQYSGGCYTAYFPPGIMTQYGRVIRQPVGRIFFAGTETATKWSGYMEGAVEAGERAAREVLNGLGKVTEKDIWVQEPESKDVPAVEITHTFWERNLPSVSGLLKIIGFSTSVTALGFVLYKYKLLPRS
Procedure, shortened: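 Purified recombinant human MAO-A (tyramine substrate) or MAO-B (benzylamine substrate) was preincubated with compound for 2 h. Percent inhibition was calculated against vehicle and enzyme-free controls.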

With `Cl.NCc1cc(Oc2cccc(C(=O)N3C[C@@H](O)[C@H](F)C3)c2)nc(C(F)(F)F)c1` (racemic) the Activity (Mus musculus [1]) was “Dose-dependent effect”, the minimal effective dose (Mus musculus [1]; C57BL/6, po, read-out: MED) was 30 mg/kg and the Cmax [2] was 21 µM. The IC50 (Lysyl oxidase homolog 3) was 1380 nM, the IC50 (Lysyl oxidase homolog 2) was 860 nM and the IC90 [3] was 5600 nM. For the same molecule, the Cmax [4] was 3.09 µM, the Activity (Mus musculus [5]) was under 5% and the fraction unbound [6] was 0.32. It also gave an inhibition at 2 h, 10 µM (MAO-A) of under 10%.
